Screening results from PubChem.
C-LANA FP = inhibitors of KSHV C-LANA binding to DNA, primary screen, biochemical, fluorescence polarization, FAM-LBS DNA, MBP-C-LANA, single point. Kaposi's sarcoma herpesvirus LANA C-terminal domain (residues 932-1162) DNA binding. inhibition, % at 9 µM. hit rate 0.078% among 340,000. AID 504423, 2011;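 active means highest replicate inhibition at or above 60% at 9 µM, even if other replicates fall short; inactive means all replicates below 60% inhibition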;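 further: 0% = neutral control wells and 100% = 4 µM acridine orange control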
MEX-5 binding = MEX-5 zinc finger RNA-binding disruptors – biochemical, C. elegans, fluorescence polarization, MLPCN library, primary screen. Zinc finger protein mex-5 (Caenorhabditis elegans), Q9XUB2. hit rate 0.38% among 300,000. activity score (negative = inhibition of binding), % at 10 µM. MEX-5/FITC-TCR2 RNA binding; hits give low values;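 active means inhibition past about -25% in most replicates, and total fluorescence under double the plate's negative control median, limit read from the data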;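 further: 0% = DMSO and -100% = 5 µM competing unlabeled TCR2 RNA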
Target sequence (Q9XUB2 whole entry, looked up): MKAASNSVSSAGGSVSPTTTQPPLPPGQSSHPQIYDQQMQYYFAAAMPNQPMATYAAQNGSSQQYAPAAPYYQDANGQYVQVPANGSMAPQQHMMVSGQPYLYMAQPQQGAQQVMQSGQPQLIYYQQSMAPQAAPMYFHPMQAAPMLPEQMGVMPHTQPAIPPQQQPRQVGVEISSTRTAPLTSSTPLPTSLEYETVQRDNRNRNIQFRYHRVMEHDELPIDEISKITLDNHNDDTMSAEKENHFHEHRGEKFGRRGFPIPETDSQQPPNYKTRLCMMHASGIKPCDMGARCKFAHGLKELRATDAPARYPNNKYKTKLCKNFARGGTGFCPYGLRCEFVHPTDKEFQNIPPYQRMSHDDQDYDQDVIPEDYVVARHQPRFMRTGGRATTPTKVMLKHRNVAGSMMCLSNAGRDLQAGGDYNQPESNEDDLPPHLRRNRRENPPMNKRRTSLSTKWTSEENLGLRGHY
EBV gp42 inh = Epstein-Barr virus gp42 inhibitors, primary screen, biochemical, uHTS, fluorescence polarization | Glycoprotein 42 (Epstein-Barr virus (strain AG876)), Q1HVG2 | hit rate 0.42% among 220,000 | inhibition, % (tested at 21.74 µM) | AID 1085, 2008 | Fluorescence polarization binding assay, mP read-out; in the data active means inhibition above about 50%
Target sequence (Q1HVG2 whole entry, looked up): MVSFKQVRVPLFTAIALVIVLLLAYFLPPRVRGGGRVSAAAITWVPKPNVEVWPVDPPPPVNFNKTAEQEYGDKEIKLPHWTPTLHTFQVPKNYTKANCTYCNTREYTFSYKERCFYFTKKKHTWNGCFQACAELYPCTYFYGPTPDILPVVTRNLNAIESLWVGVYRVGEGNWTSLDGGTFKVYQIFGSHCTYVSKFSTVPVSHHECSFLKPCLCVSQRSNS
GRK2 inh = compounds blocking aptamer binding on GRK2 – biochemical, human GRK2, bead flow cytometry, HTS, primary screen | Beta-adrenergic receptor kinase 1 (Homo sapiens), P25098 | FAM-aptamer displacement from GRK2 | inhibition of aptamer binding, % at 10 µM | hit rate 0.59% among 330,000;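 active means inhibition of aptamer binding above 40%, roughly 3 SD of noise, on plates passing a quality check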;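 further: median bead fluorescence of bound FAM aptamer so fluorescent compounds give negative values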
T cell HTS = modulators of CD8 T cell-vesicle binding, primary screen, mouse 2C CD8+ T cells, flow cytometry. 2C CD8+ T cell-vesicle binding; hits give low values. response (vesicle binding), % at 7 µM. hit rate 0.068% among 330,000. AID 2052, 2009;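 active means response, share of CD8 T cells binding vesicles, and their 90th percentile fluorescence all below set limits, cut at about 80% in these data, passing the limit was not always enough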;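 further: values below 100% mean blocked vesicle binding to the CD8+ T cells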
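Assay system – 2C mouse CD8+ T cells · Also added – QL9-loaded Drosophila micro-vesicles · Timing – Cell–vesicle co-incubation 1.5 h at 37 °C, staining 20 min on ice · Signal – flow cytometry of vesicle-bound cells · Measure – percent CD8+ FL2 mean versus row control · Controls – Peptide-free naked vesicles (low) and QL9 vesicles with 0.7% DMSO vehicle (high)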
Keap1 Nrf2 FP = Keap1-Nrf2 protein-protein interaction inhibitors, primary screen, biochemical, fluorescence polarization, single point | Kelch-like ECH-associated protein 1 (Homo sapiens), Q14145 | Keap1 Kelch-Nrf2 peptide fluorescence polarization, 1536-well | inhibition, % at 9.4 µM | hit rate 0.15% among 340,000; in the data active means inhibition above about 12%;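 further: human Keap1 Kelch domain with fluorescein labeled Nrf2 9mer peptide probe; 0% = neutral control wells and 100% = peptide positive control; higher means more block of Keap1 binding to Nrf2 peptide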
GRK2 inh confirm = GRK2 aptamer-displacing inhibitors, retest, confirmation, biochemical, cherry pick 1, bead flow cytometry; shares compounds with GRK2 inh; bead-bound GRK2, FAM-aptamer displacement; aptamer displacement, % at 10 µM; hit rate 4% among 2,000;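 active means aptamer displacement above 40%, near three times the noise of non-fluorescent compounds, on plates passing quality checks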;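 further: negative values mostly reflect intrinsic compound fluorescence rather than true enhancement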
Aptamer quench SP = counter-screen for GRK2 aptamer inhibitors: fluorescent aptamer quenchers; shares compounds with GRK2 inh; Carboxyfluorescein RNA aptamer on beads, flow cytometry quenching; hits give low values; fluorescence response (% of DMSO), % at 10 µM; 2,000 tested, under 10 active; AID 504580;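 active means compounds that quench the bead-bound fluorescent RNA probe, cutting fluorescence to under half of the solvent control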;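 further: counterscreen run without GRK2 so only probe quenching by compound is measured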
GRK2 confirm 2 = GRK2 aptamer-displacing inhibitors, hit retest, confirmation, biochemical, cherry pick 2, bead flow cytometry | shares compounds with GRK2 inh | bead-bound GRK2, FAM-aptamer displacement | inhibition of aptamer binding, % at 10 µM | 360 tested, under 10 active | AID 504782, 2011;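 active means inhibition of aptamer binding above 40%, about triple the noise seen with nonglowing compounds, on plates passing quality control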;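 further: negative values mostly come from compounds that fluoresce themselves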
FAM quench SP = counter-screen for GRK2 binding hits: quenchers of fluorescent RNA aptamer | shares compounds with GRK2 inh | carboxyfluorescein RNA aptamer beads, flow cytometry quenching; hits give low values | fluorescence response vs DMSO, % at 10 µM | 360 tested, under 10 active | AID 588494;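 active means response vs DMSO under 50%, meaning signal dropped by over half, treated as fluorescence quencher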;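 further: labelled aptamer on streptavidin beads without GRK2 as a quench counter-screen; 100% = bead fluorescence of DMSO wells and lower means quenching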
* marks the source's active call; other numbers are inactive results; i = inactive; x = no result given. This is a sample that favours compounds with a hit; in the whole collection about 1.3% have one here.

SMILES	C-LANA FP	MEX-5 binding	EBV gp42 inh	GRK2 inh	T cell HTS	Keap1 Nrf2 FP	GRK2 inh confirm	Aptamer quench SP	others
CCCCCCn1c(CN2CCCCC2CC)nc2c1c(=O)n(C)c(=O)n2C (stereo unspecified)	3	1	-16	3	267	-2	-17	91
O=C(CNC(=O)c1ccc(Cl)cc1Cl)OCC(=O)N1CCCC1	1	x	x	56*	379	5	1	99
O=C(NC(=S)NCc1ccccc1)c1ccc2c(c1)OCO2	0	0	-21	94*	250	-1	x	x	GRK2 confirm 2=-35;FAM quench SP=100
O=C(OCC(=O)N1CCN(S(=O)(=O)c2ccccc2)CC1)C1CCC1	0	x	x	59*	455	0	x	x	GRK2 confirm 2=13;FAM quench SP=101
COc1cc(-c2ccc3c(=O)c4ccccc4n(C)c3c2)cc(OC)c1OC	0	0	x	2	104	4	x	x
C=CCOc1cccc(NC(=O)c2ccccc2SC)c1	-1	-1	-11	92*	361	5	1	90
Cc1oc2c(c(C)cc3oc(=O)c(CC(=O)NCCCN4CCCC4=O)c(C)c32)c1C	0	5	x	6	240	-4	0	94
O=c1[nH]c(Cc2ccc(Cl)cc2)nc2ccccc12	0	2	0	4	248	-1	x	x
Cc1ccc(C(=O)Nc2ccc(C(=O)/C=C/c3cccs3)cc2)cc1	5	-2	-15	0	446	0	x	x
CC(=O)c1cccc(NC(=O)c2c(C)nn(-c3ccccc3)c2Cl)c1	1	-1	7	0	166	6	2	84
COc1cc(OC)cc(C(=O)Nc2ncn[nH]2)c1	-1	x	x	77*	i	2	-5	101
O=C(NCCCN1CCN(c2cccc(Cl)c2)CC1)C1(S(=O)(=O)c2ccc(Cl)cc2)CC1	-1	-1	2	28	272	-3	-19	88
NS(=O)(=O)c1ccc(NN=C2CCN(Cc3ccccc3)CC2)c([N+](=O)[O-])c1	0	0	-7	1	167	-3	x	x
COc1ccc(/C=C/C(=O)c2cccc(-n3cnnn3)c2)cc1O	-1	1	x	98*	214	-3	0	100
CC1(C)Cc2c(sc(N)c2C#N)C(C)(C)N1	-1	0	-25	0	553	0	x	x
CN1CCc2nc3sc(C(=O)C45CC6CC(CC(C6)C4)C5)c(N)c3cc2C1	0	x	8	51*	304	-1	-21	93
COc1cc([C@@H]2C[C@H]3CN(c4ccccc4)C(=O)[C@]34CCCN24)cc(OC)c1OC	2	1	8	0	386	-7	x	x
COC(=O)c1ccc2[nH]cc(CCO)c2c1	0	3	x	1	500	9	x	x
COc1ccc(C(=O)NCC(C)(C)SCc2c(C)cc(C)cc2C)cc1	0	2	3	50*	173	-2	-2	98
CCCCNCc1cc(Br)c(OCC(=O)NCc2ccccc2)c(OC)c1	1	-1	-4	6	319	-1	x	x
Cc1cc(C)n(CC(O)Cn2cnc3c2c(=O)n(C)c(=O)n3C)n1 (stereo unspecified)	-1	-1	-16	0	507	-6	x	x
CCOC(=O)Cc1cc(=O)n(-c2nc3ccccc3s2)[nH]1	4	-1	-15	2	305	0	x	x
Cc1ccc(OCC(=O)NNC(=O)c2cc(C)[nH]n2)cc1	0	0	-18	0	221	0	x	x
CCOC(=O)c1cc(CN2CCOCC2)oc1-c1ccccc1	0	1	-28	69*	572	5	2	95
CC(C)c1nnc(NC(=O)CCS(=O)(=O)c2ccccc2)s1	0	-3	x	0	374	0	-2	113
SMILES	C-LANA FP	MEX-5 binding	EBV gp42 inh	GRK2 inh	T cell HTS	Keap1 Nrf2 FP	GRK2 inh confirm	Aptamer quench SP	others
CCOC(=O)C(NC(C)=O)C(=O)Nc1ccc(C)cc1C (stereo unspecified)	-1	0	-17	50*	591	1	-1	102
CC(OC(=O)Cc1c[nH]c2ccccc12)C(=O)N(C)c1ccccc1 (stereo unspecified)	0	-2	x	9	202	1	-1	96
Cc1ccc(SCC(=O)NCCC2=CCCCC2)cc1	-1	1	-1	45*	259	4	-1	96
COc1ccc(OC)c(NC(=O)C2COc3ccccc3O2)c1 (stereo unspecified)	1	0	-6	2	306	-2	x	x
Cc1nc(NC(=O)CN2CCN(c3ccccc3F)CC2)sc1C(=O)N(C)C	-1	2	x	2	241	-3	x	x
CCc1nnc(NC(=O)c2cccc(S(=O)(=O)N3CCCC3)c2)s1	0	-1	x	0	198	4	x	x
COc1ccc(CN2C(=O)c3cccnc3C2Nc2ccc(OC)c(Cl)c2)cc1 (stereo unspecified)	1	2	2	0	618	1	x	x
O=Cc1ccc(Oc2ncccn2)cc1	-1	-2	3	0	93	0	x	x
CCOC(=O)C1=C(CS(=O)(=O)c2ccccc2)NC(=O)NC1c1ccc(OC)c(OC)c1 (stereo unspecified)	-1	3	0	40	162	0	1	101
O=c1[nH]c(Cc2cccc(C(F)(F)F)c2)nc2ccccc12	0	-2	x	0	220	-4	0	100
